WT yeast gro inh: growth inhibition of WT yeast, mitochondrial fusion screen. mitochondrial fusion phenotypic screen, WT strain. actives 2.1% (n = 190,000). inhibition, % at 10 µM; in the data active means inhibition above about 58%; tested in S. cerevisiae
Diaph act CS: diaphorase activation or chemical reduction counter-screen; activation factor at 20 µM; Diaphorase/resazurin coupled assay, resorufin fluorescence, 16 min; hits give high values; 1 = vehicle wells, 0 = NADH-free wells; actives 0.005% (n = 190,000); AID 1229;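 active means diaphorase activity raised at least twofold by the compound at 20 µM; inactive means activation factor below 2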
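System – purified diaphorase enzyme from Clostridium kluyveri · Input – enzyme 0.07 U/mL final · Also added – final NADH 0.114 mM, resazurin 0.1 mM · Measured by – fluorescence of resorufin, 544 nm excitation, 590 nm emission · Timing – 16 min enzyme reaction, ambient temperature · Measure – resorufin increase flagging diaphorase activators or reducers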
Diaph inh CS: inhibits diaphorase or chemically oxidizes, flagging diaphorase assay artifacts; diaphorase resazurin-to-resorufin fluorescence, NADH, 16 min; bacterial (C. kluyveri) enzyme, not human; inhibition, % at 20 µM; actives 0.69% (n = 190,000);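 active means primary screen inhibition at 20 µM above a set limit, cut at about 50% in these data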
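System: Diaphorase enzyme from Clostridium kluyveri | Amount: Enzyme working solution with 0.14 U/mL diaphorase | Benchmarks: No-NADH positive control and DMSO neutral control | Signal: Fluorescence of resorufin formed from resazurin, Ex 544/Em 590 nm | Schedule: 16-min room-temperature incubation before reading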
Lmaj promast: inhibitors of Leishmania major promastigote growth; actives 9% (n = 200,000); Leishmania major promastigotes, resazurin fluorescence viability; inhibition, % at 10 µM; in the data active means inhibition above about 50%;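 further: promastigotes grown with compound for 44 hours at 28 °C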
KCC2 mod: KCC2 (human) Cl- transport modulation; Q9H2X9; KCC2 cells, thallium flux FluoZin-2 fluorescence; B-score of Tl+ flux slope (higher = more flux/activation; lower = inhibition) at 10 µM; actives 2.2% (n = 190,000); AID 1456;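 active means thallium flux slope and its plate-corrected score both differing from the plate sample mean at a set confidence after two filtering rounds, in either direction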;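 further: slope of fluorescence scaled to starting intensity during 10 to 20 s after thallium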
ROMK mod: modulators of human ROMK potassium channel. P48048. Tet-inducible ROMK, thallium flux fluorescence; actives lie on both sides. B-score at 10 µM. actives 2% (n = 130,000);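 active means signal ratio slope over the read window, or its plate-corrected B-score, at least 3 SD from the plate mean, either direction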;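 further: B-score of the F/F0 ratio slope over 7 to 12 s after thallium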
Numbers stand for hits; – = inactive; · = not tested or not shown. An excerpt weighted towards active compounds, which were near 12% of everything screened.

SMILES	WT yeast gro inh	Diaph act CS	Diaph inh CS	Lmaj promast	KCC2 mod	ROMK mod
COC(=O)c1cc2sccc2n1CC(=O)N1CCCc2ccccc21	–	–	–	–	·	–
CC1(C)Oc2ccc(C(=O)N3CCc4ccccc43)cc2N(CC(=O)N2CCCC2)C1=O	–	–	–	–	·	3.8
Cc1ccc2cc(C(c3nnnn3C3CCCC3)N(Cc3ccco3)Cc3cccs3)c(=O)[nH]c2c1 (stereo not given)	–	–	–	82	·	–
CC(=O)C1=C(C)NC(=O)CC1c1ccc(F)cc1 (stereo not given)	–	–	–	–	–	–
O=C(CC12CC3CC(CC(C3)C1)C2)N1CCN(S(=O)(=O)c2cccs2)CC1	–	–	–	–	–	–
COc1ccc(CNC(=O)CCS(=O)(=O)Cc2cccc(Cl)c2)c(OC)c1	–	–	–	–	–	–
CCOC(=O)c1ccc(NC(=O)CSc2nnc(CCc3ccc(C)o3)n2-c2ccccc2)cc1	–	–	–	51.6	–	·
O=C(CSc1nc2ccccc2n1S(=O)(=O)c1ccccc1)N1CCCC1	–	–	–	–	–	–
Cc1ccc(/C=C2\SC(=S)N(C3CCS(=O)(=O)C3)C2=O)o1 (stereo not given)	–	–	–	–	–	–
COc1cc(C(=O)NNC(=S)NC(=O)/C=C/c2ccccc2)cc(OC)c1OC	·	·	·	·	–	·
CCO[C@H]1OC(C(=O)N2CCN(Cc3ccc4c(c3)OCO4)CC2)=C[C@@H](C2CC2)[C@@H]1CCCO	–	–	–	77	–	·
COC(=O)C1=C(NC(C)=O)CCS1	–	–	–	–	–	·
CCCC(c1nnnn1Cc1cccs1)N1CCN(c2nc3ccccc3s2)CC1 (stereo not given)	–	–	–	97	–	–
CCCc1[nH][nH]c(=O)c1C(c1ccc(Cl)cc1)C(C#N)C#N (stereo not given)	–	–	–	–	–	–
COc1ccc(-c2nn(C)c(=O)c3ccccc23)cc1CNS(C)(=O)=O	–	–	–	–	–	–
CCCCOC(=S)NC(=O)c1sc2ccccc2c1Cl	–	–	–	–	47	·
CCOc1ccc(CN2CCN(CC3=Cc4cccc(OC)c4OC3)CC2CCO)cc1 (stereo not given)	–	·	·	78	–	–
Cc1nc2ccccc2c(=O)n1/N=C/c1cccs1	–	–	–	–	–	–
O=C(c1cccs1)N1CCN(CCCc2ccccc2)CC1	–	–	–	96	–	–
CCNc1ccc(Br)cc(C(=O)/C=C/c2c(Cl)cccc2Cl)c1=O	–	–	–	100	·	–
CC(=O)c1cc(CN2CCN(Cc3ccc(C)cc3)C(CCO)C2)cs1 (stereo not given)	–	–	–	73	–	–
CC12CC(c3ccccc3O1)C(C(=O)NCc1ccccc1)C(=O)N2 (stereo not given)	–	–	–	–	–	–
CCCCOc1ccc(/C=C/C(=O)Nc2ccc(C(N)=O)cc2)cc1	–	–	–	90.6	–	–
CCOc1ccc(NS(=O)(=O)c2ccc3ncsc3c2)cc1	–	–	–	–	–	–
COc1ccccc1C(=O)Nc1nnc(-c2ccc(F)cc2)o1	–	–	–	–	–	·
SMILES	WT yeast gro inh	Diaph act CS	Diaph inh CS	Lmaj promast	KCC2 mod	ROMK mod
O=C(Nc1nnc(SCC(=O)N2CCOCC2)s1)c1ccccc1	–	–	–	–	–	–
COc1ccc(/C=N/N2CCOCC2)cc1Cn1nc(C)c([N+](=O)[O-])c1C	·	·	·	·	–	·
Cc1ccc(CN2CCSc3ccc(C(=O)NCc4ccccn4)cc32)cc1	–	–	–	–	–	·
COc1cccc(-n2nc(-c3ccnn3-c3ccc(F)cc3)c(=O)n(C)c2=O)c1	–	–	–	51.8	·	–
COc1ccc2nc(N3C(=O)CC(Cc4ccc(C)cc4)C3=O)sc2c1 (stereo not given)	–	–	–	76	–	–
N#CCCn1nc(-c2ccccc2)cc1Nc1ccccc1NC(=O)c1cccs1	–	–	–	58.6	–	·
CCOC(=O)CSC1=C(C#N)C(=O)NC2(CCCCC2)S1	–	–	–	–	–	–
C#CCOCCOCCOCCNc1nc(N2CCOCC2)nc(N2CCN(C(=O)[C@H](Cc3ccc(O)cc3)n3cc([C@@H](N)C(C)CC)nn3)CC2)n1 (stereo not given in full)	–	–	78.7	–	–	·
Cc1cccc(NC(=S)N(CCCN2CCOCC2)C(C)c2cc3ccccc3o2)c1C (stereo not given)	–	–	–	80.0	–	–
CC1CCN(S(=O)(=O)c2ccc(NC(=O)Cc3cccs3)cc2)CC1	–	–	–	89.2	·	–

Source: PubChem BioAssay
